{
  "source": "paper PMC3085913",
  "about": "(NeuroImage, 2011)",
  "key": {"[1]": {"test_system": "Aβ plaques in APP and APP/PS1 transgenic AD mice", "conditions": "MRI after injection; ref Wadghiri et al., 2003; cited from earlier work"}, "[2]": {"test_system": "N2a mouse neuroblastoma cells", "assay": "MTS cell proliferation", "type": "cell-based", "conditions": "72 hrs"}, "[3]": {"test_system": "APP/PS1 Tg and wild-type mouse brain (amyloid plaques)", "assay": "ROI-based absolute T2* measurement, in vivo μMRI", "conditions": "contrast injected APP/PS1 Tg versus contrast injected wild-type mice"}, "[4]": {"test_system": "APP/PS1 Tg versus wild-type mouse brain (amyloid plaques)", "assay": "Voxel-based morphometry", "type": "in vivo", "conditions": "for VBM cluster T-score: WT n=12 vs AD Tg n=13; for VBM cluster Extent: WT n=12 vs AD Tg n=13 after contrast injection"}, "[5]": {"test_system": "amyloid plaques in APP/PS1 Tg mouse brain", "type": "in vivo", "conditions": "femoral i.v. with mannitol; third echo, TE = 17.5", "how_it_was_run": "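Aged 13–17-month APP/PS1 mice and age-matched C57Bl/6J controls received the test conjugate at 0.2 mmol Fe/kg in 200 μl 15% mannitol/PBS, infused via right femoral vein at 60 μl/min under isoflurane. Later: pentobarbital 150 mg/kg i.p., transaortic perfusion with PBS then 4% paraformaldehyde. Extracted brains scanned overnight, up to four together; third echo of four-echo set. 6E10/4G8 histology for matching. 13 Tg vs 12 wild-type.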"}, "[6]": {"test_system": "amyloid plaques in APP/PS1 Tg and wild-type mouse brain", "type": "in vivo", "conditions": "two 14-month-old APP/PS1 mice, before and 6 hs after contrast injection; data not shown", "how_it_was_run": "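Mice received the test conjugate at 0.2 mmol Fe/kg in 200 μl 15% mannitol/PBS by right femoral vein infusion at 60 μl/min, under isoflurane (2.5% induction, 1–1.5% maintenance). Scanned 6 h post-injection; two 14-month-old APP/PS1 mice were also scanned pre-injection. 3D four-echo acquisition; third echo (TE=12.3 ms) gave the T2*-weighted images. Checked against matched immunostained sections.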"}, "[7]": {"test_system": "APP/PS1 Tg and wild-type mice", "assay": "Toxicity observed in experimental animals", "type": "in vivo, mouse", "conditions": "0.2 mmol Fe/kg femoral i.v. with 15% mannitol"}, "blood brain barrier": {"test_system": "blood brain barrier", "conditions": "rodents, after intra-arterial carotid injection; ref McCarty et al., 2009; cited from earlier work"}, "humans": {"test_system": "humans", "conditions": "patients, ref Castillo et al., 2009, Tang and Lobel; cited from earlier work"}},
  "note": "“Also recorded” adds a separate entry of the source.",
  "data": [
    {"compound": "MION-Aβ1-40: Aβ1-40 magnetically labeled with monocrystalline iron oxide nanoparticles (MION)", "values": [
      {"measurement": "plaque visualization as hypointense spots (in words)", "setting": "[1]", "result": "hypointense spots characterized by loss of signal intensity"}
    ]},
    {"compound": "Aβ1-42: Aβ 1-42 peptide synthesized in the W.M. Keck Facility at Yale University [reference compound]", "values": [
      {"measurement": "reduction in cell viability", "setting": "[2]; 10 μM, MTS, 490 nm, percent of non-treated control", "result": 50, "unit": "%"}
    ]},
    {"compound": "USPIO-Aβ1-42: ultrasmall superparamagnetic iron oxide (USPIO) nanoparticles linked to Aβ1-42 peptide using standard EDC/NHS coupling methods", "values": [
      {"measurement": "p, T2* difference in left and right cortex (Figure 5C)", "setting": "[3]", "result": "< 0.01"},
      {"measurement": "VBM difference in cerebellum (in words)", "setting": "[4]; APP/PS1 (n=13) versus wild-type (n=12), USPIO-Aβ1-42 injected", "result": "No differences were seen in the cerebellum"},
      {"measurement": "VBM cluster T-score", "setting": "[4]; cluster AuD, Cortex (R)", "result": 3.02},
      {"measurement": "VBM cluster Extent", "setting": "[4]; cluster AuD, Cortex (R)", "result": 1388, "unit": "voxels"},
      {"measurement": "VBM cluster T-score", "setting": "[4]; cluster FrA, Cortex (L)", "result": 5.03},
      {"measurement": "VBM cluster Extent", "setting": "[4]; cluster FrA, Cortex (L)", "result": 1123, "unit": "voxels"},
      {"measurement": "VBM cluster T-score", "setting": "[4]; cluster HDB, Cortex (R)", "result": 4.02},
      {"measurement": "VBM cluster Extent", "setting": "[4]; cluster HDB, Cortex (R)", "result": 685, "unit": "voxels"},
      {"measurement": "VBM cluster T-score", "setting": "[4]; cluster LEnt, Cortex (L)", "result": 3.78},
      {"measurement": "VBM cluster Extent", "setting": "[4]; cluster LEnt, Cortex (L)", "result": 656, "unit": "voxels"},
      {"measurement": "VBM cluster T-score", "setting": "[4]; cluster M1, Cortex (L)", "result": 3.48},
      {"measurement": "VBM cluster T-score", "setting": "[4]; cluster M2, Cortex (R)", "result": 3.71},
      {"measurement": "VBM cluster T-score", "setting": "[4]; cluster PoDG, Hippocampus (R)", "result": 4.42},
      {"measurement": "VBM cluster Extent", "setting": "[4]; cluster PoDG, Hippocampus (R)", "result": 20830, "unit": "voxels"},
      {"measurement": "VBM cluster T-score", "setting": "[4]; cluster RSG, Cortex (L)", "result": 5.00},
      {"measurement": "VBM cluster Extent", "setting": "[4]; cluster RSG, Cortex (L)", "result": 1624, "unit": "voxels"},
      {"measurement": "VBM cluster T-score", "setting": "[4]; cluster S1BF, Cortex (L)", "result": 4.92},
      {"measurement": "VBM cluster Extent", "setting": "[4]; cluster S1BF, Cortex (L)", "result": 36911, "unit": "voxels"},
      {"measurement": "VBM cluster T-score", "setting": "[4]; cluster S1FL, Cortex (L)", "result": 3.30},
      {"measurement": "VBM cluster Extent", "setting": "[4]; cluster S1FL, Cortex (L)", "result": 653, "unit": "voxels"},
      {"measurement": "VBM cluster T-score", "setting": "[4]; cluster S1FL, Cortex (R)", "result": 4.27},
      {"measurement": "VBM cluster Extent", "setting": "[4]; cluster S1FL, Cortex (R)", "result": 4637, "unit": "voxels"},
      {"measurement": "VBM cluster T-score", "setting": "[4]; cluster SuG, Colliculus (R)", "result": 4.72},
      {"measurement": "VBM cluster Extent", "setting": "[4]; cluster SuG, Colliculus (R)", "result": 2194, "unit": "voxels"},
      {"measurement": "plaque detection on ex vivo μMRI, APP/PS1 mice", "setting": "[5]", "result": "Amyloid plaques were also detected; also recorded: Many plaques can be detected in APP/PS1 mice"},
      {"measurement": "cell viability, USPIO versus USPIO-Aβ1-42 (significance in words)", "setting": "[2]; bound Aβ1-42 10 μM, Newman-Keuls post-hoc", "result": "did not differ significantly"},
      {"measurement": "cell viability versus control untreated cells (significance in words)", "setting": "[2]; bound Aβ1-42 10 μM, USPIO matched, Newman-Keuls post-hoc", "result": "did not differ significantly"},
      {"measurement": "amyloid plaque detection pre- versus postinjection", "setting": "[6]", "result": "Amyloid plaques were only detected in the postinjection images"},
      {"measurement": "toxicity in experimental animals (in words)", "setting": "[7]", "result": "no evidence of toxicity in our experimental animals"}
    ]},
    {"compound": "OC[C@@H](O)[C@@H](O)[C@H](O)[C@H](O)CO", "note": "[mannitol]", "values": [
      {"measurement": "time of maximum BBB disruption, intra-arterial carotid", "setting": "blood brain barrier", "result": 5, "unit": "min"},
      {"measurement": "tolerability of intravenous mannitol (in words)", "setting": "humans", "result": "much better tolerated and is used safely in patients"}
    ]}
  ]
}
